HTRA1 inh = HTRA1 serine protease inhibitors, primary screen, biochemical, fluorescence polarization, HTS. Q92743. recombinant HTRA1, FP-rhodamine activity-based probe. inhibition, % at 5.96 µM. hit rate 0.5% among 340,000; in the data active = inhibition above about 36%;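 note: 0% = enzyme with DMSO and 100% = wells lacking enzyme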
TCR CD3 inh = inhibitors of human TCR-CD3 interaction, primary screen, biochemical, fluorescence, TAMRA-labeled TCR probe; inhibition, % at 9.4 µM; AID 651800, 2012; hit rate 0.37% among 360,000; T-cell receptor (TCR); in the data active = inhibition above about 19%;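 note: recombinant mutant TCR 2C K166C tagged with TAMRA read by polarization; 0% = receptor in buffer alone and 100% = receptor with positive control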
ATG4B inh = ATG4B protease inhibitors, primary screen, biochemical, fluorescence, uHTS | ATG4B cleavage of LC3-PLA2, NBD-HPC fluorescence, 1 h | Cysteine protease ATG4B (Homo sapiens), Q9Y4P1 | AID 504462, 2011 | hit rate 0.51% among 340,000 | inhibition, % at 8.33 µM; in the data active = inhibition above about 40%
PRMT1 inh = PRMT1 methyltransferase inhibitors, primary screen, biochemical, fluorescence polarization; recombinant PRMT1, activity-based probe fluorescence polarization; AID 652257, 2013; Protein arginine N-methyltransferase 1 (Homo sapiens), Q99873; hit rate 1.3% among 370,000; inhibition, % at 2.79 µM;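 active = inhibition above about 21% made by adding two undisclosed values, limit read from the data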
Target sequence (Q99873 whole entry, looked up): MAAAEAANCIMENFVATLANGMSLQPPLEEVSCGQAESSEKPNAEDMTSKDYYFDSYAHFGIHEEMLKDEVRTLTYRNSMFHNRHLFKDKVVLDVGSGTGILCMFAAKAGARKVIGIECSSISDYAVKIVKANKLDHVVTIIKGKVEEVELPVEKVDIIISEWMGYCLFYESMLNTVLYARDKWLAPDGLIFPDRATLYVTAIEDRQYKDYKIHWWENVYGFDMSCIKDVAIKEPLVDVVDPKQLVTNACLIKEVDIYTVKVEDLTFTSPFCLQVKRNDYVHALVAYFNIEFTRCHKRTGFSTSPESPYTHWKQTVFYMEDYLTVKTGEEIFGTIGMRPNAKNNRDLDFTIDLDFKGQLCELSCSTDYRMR
SIAE primary = human SIAE inhibitors, primary screen, biochemical, fluorescence polarization, FP-Rh probe, 1536-well HTS | Sialate O-acetylesterase (Homo sapiens), Q9HAT2 | SIAE FP-Rh probe binding | inhibition, % at 9.66 µM | hit rate 0.69% among 370,000 | AID 1053197, 2014;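 active = inhibition above a cutoff: mean of compounds within the control limits plus 3 SD of those, cut at about 17% in these data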;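 note: 0% = plate median of compound wells and 100% = probe without SIAE protein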
ABHD4 inh = ABHD4 inhibitors, primary screen, biochemical, fluorescence polarization, mouse; (Lyso)-N-acylphosphatidylethanolamine lipase (Mus musculus), Q8VD66; purified mABHD4, FP-Rh probe fluorescence polarization; inhibition, % at 8.92 µM; hit rate 0.54% among 370,000; AID 720543, 2013;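 active = inhibition exceeding the mean over every tested compound plus 3 SD, cut at about 30% in these data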;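 note: 0% = plate median of compound wells and 100% = S159A mutant with DMSO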
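Material: mouse ABHD4 enzyme, wild type; Benchmarks: S159A mutant high control, sample median low control; Buffer or medium: HEPES pH 7.0, NaCl, Pluronic buffer; Signal: fluorescence polarization; Read-out: percent inhibition of probe binding, normalized to plate controls; Timing: pre-incubation 45 min, probe exposure 60 min, at 25 °C; Dosing: 8.92 µM, single dose.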
PRMT1 inh conf = PRMT1 methyltransferase inhibitors, confirmation, biochemical, fluorescence polarization, triplicate; shares compounds with PRMT1 inh; recombinant His-PRMT1, activity-based probe fluorescence polarization; inhibition, % at 2.79 µM; hit rate 42% among 3,300; AID 687036, 2013;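 active = mean inhibition across replicates above the hit cutoff derived for the earlier primary screen, cut at about 22% in these data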
Starred values were filed as active, the others as inactive; nt = no result given. Hits are enriched below; roughly 2.9% of the tested compounds scored in any of these assays.

SMILES	HTRA1 inh	TCR CD3 inh	ATG4B inh	PRMT1 inh	SIAE primary	ABHD4 inh	PRMT1 inh conf
CCOn1c(=O)c(-c2cccs2)[n+]([O-])c2ccccc21	27.1	7.4	-3.3	-1.7	-2.7	5.6	nt
Cc1ccc(CS(=O)(=O)c2ncc(Cl)c(C(=O)Nc3ccc(OC(F)F)cc3)n2)cc1	-28.9	-0.5	1.1	29.2*	10.7	-16.4	21.4*
Cc1ccc(-c2nc3sc(C(N)=O)c(N)c3c3c2CCCC3)cc1	-12.9	2.9	11.5	17.1	12.0	-1.9	nt
Cc1ccccc1NC(=O)CCCSc1nc2ccccc2s1	-53.0	6.3	-3.6	0.1	-20.5	-24.6	nt
Cc1nc2sc(C(=O)NC3CC3)c(N)c2c(C)c1Cl	nt	nt	nt	5.6	3.4	2.5	nt
CCOC(=O)c1c(-n2cnnn2)sc2c1CCCC2	0.2	-0.8	-0.3	-3.6	3.5	3.4	nt
COC(=O)[C@]12C[C@H](CC(=O)N3CCOCC3)C(=O)N(Cc3ccc4c(c3)OCO4)C1=C[C@H](C(C)C)O[C@@H]2C1CC1	nt	nt	nt	6.3	-7.0	0.5	nt
O=C(O)c1ccc(COc2ccc3ccccc3c2)o1	1.1	-1.7	-3.6	-3.8	-0.6	-1.1	nt
CCCC[n+]1c(C)sc2cc(OC)ccc21	-5.0	0.8	-4.2	30.2*	3.8	3.7	6.3
Nc1nonc1-n1nnc(C(=O)N/N=C/c2ccc(Br)cc2)c1CSC1=NCCS1	-38.6	1.1	-8.1	13.4	-31.9	-0.8	nt
CC(=O)Nc1ccc(C2=NNC(=Nc3ccc(S(=O)(=O)N4CCOCC4)cc3)SC2)cc1	0.7	-6.8	-11.3	60.1*	-25.3	-30.2	85.7*
CN1[C@H](Cc2ccccc2)COc2cccc(N3CCCC3)c2S1(=O)=O	nt	nt	nt	1.4	1.8	-0.9	nt
Cc1cc(C)nc(SCNC(=O)c2ccccc2)n1	3.8	-6.3	1.6	33.8*	8.0	-5.6	-1.6
Cn1cc(-c2cccc3[nH]cc(-c4ccccc4)c23)c2ccccc21	nt	nt	nt	1.8	-1.4	6.8	nt
C=CCNc1nnc(SC2CC(=O)N(c3ccc(OCCC)cc3)C2=O)s1 (configuration not stated)	-0.9	3.3	0.3	67.2*	4.2	-3.0	66.2*
COC(=O)c1sc(NC(=O)/C=C/c2ccc(C)o2)nc1C	-10.1	5.3	-18.1	6.6	-9.0	-6.5	nt
O=C(CCNc1ccccc1)c1cccc([N+](=O)[O-])c1	3.7	0.6	-5.5	36.5*	4.3	5.8	30.4*
CN(CCO)c1cc(Sc2nc3ccccc3s2)c2nonc2c1[N+](=O)[O-]	7.1	-3.8	-0.2	90.2*	7.0	22.2	88.6*
COC(=O)C1CSc2[nH]c(=O)sc2C1c1ccccc1 (configuration not stated)	-1.8	-0.1	-26.2	45.6*	5.7	6.1	25.6*
Cc1ccc(Cc2c(-c3ccco3)nc3ccc(Br)cn23)cc1	nt	-0.2	nt	31.4*	-2.0	11.1	16.0
CCOC(=O)c1ccc(N2C(=O)CC(Sc3nnc(C)s3)C2=O)cc1 (configuration not stated)	-3.2	1.0	-7.9	71.7*	4.6	-5.1	75.9*
Cc1ccc(N=Cc2c(O)n(C)c(=O)n(C)c2=O)nc1	2.3	1.8	12.5	29.3*	-0.3	-1.0	-4.8
Nc1nnc(SC2CC(=O)N(c3ccccc3)C2=O)s1 (configuration not stated)	-0.8	-5.6	-8.5	74.6*	2.2	5.5	72.7*
CN1c2ccsc2C(O)=C(C(=S)Nc2ccc(F)c(Cl)c2)S1(=O)=O	-12.1	-3.5	1.4	30.2*	-2.8	-17.3	20.6
CC(=O)Nc1ccc(SCC(=O)NCC2(N3CCCCC3)CCCCC2)cc1	-0.6	-4.1	-3.8	40.8*	-0.8	1.1	37.1*
SMILES	HTRA1 inh	TCR CD3 inh	ATG4B inh	PRMT1 inh	SIAE primary	ABHD4 inh	PRMT1 inh conf
NC(=O)c1ccc(NC(=O)CSc2nnc(-c3ccccc3)n2-c2ccccc2)cc1	nt	nt	nt	-3.6	3.5	-3.7	nt
CC(=O)Nc1ccc(NC(=O)c2nc(S(=O)(=O)Cc3ccccc3)ncc2Cl)cc1	2.0	-0.7	2.4	30.1*	3.1	0.9	23.5*
CCOC(=O)CC[C@H]1CC[C@]2(CCCN(C3CCCCC3)C2)O1	nt	nt	nt	-3.1	3.9	-0.2	nt
COc1ccc(N2C(=O)CC(N3CCC(O)(c4ccc(Cl)cc4)CC3)C2=O)cc1 (configuration not stated)	2.0	4.9	-4.0	76.9*	-4.8	-3.5	-1.1
Cc1ccc(-n2nc(-c3ccco3)cc2C(=O)O)cc1	9.6	7.2	14.3	13.6	-0.9	5.1	nt
O=c1oc2c3c4c(cc2c(C(F)(F)F)c1CCN1CCOCC1)CCCN4CCC3	5.2	-0.4	-12.2	53.1*	-7.3	-5.1	24.2*
CCOc1ccccc1NC(=O)c1c(NC(=O)CCC(=O)O)sc2c1CCCCC2	3.4	1.2	-5.7	25.4*	3.6	1.8	-3.7
Cc1cc(/C=C2\SC(=O)NC2=O)c(C)n1-c1ccc(N2CCOCC2)cc1	1.8	5.3	-2.5	1.7	0.0	3.8	nt
O=C(O)/C=C\C(=O)Nc1ccccc1C(=O)N1CCC(O)(c2ccc(Cl)cc2)CC1	-6.7	-0.3	9.6	28.8*	4.1	5.0	-5.8
Cc1nc(SC2CC(=O)N(c3ccccc3)C2=O)n[nH]1 (configuration not stated)	8.8	-1.1	-3.0	50.3*	2.2	0.3	62.6*
Cc1ccc(CN2CCCCC(NC(=O)c3ccc(Br)cc3)C2=O)cc1 (configuration not stated)	nt	nt	nt	-9.4	1.2	-6.8	nt
C#CCNC(=O)C[C@H]1C[C@@]2(C(=O)OC)C(=C[C@H](COCc3ccccc3)O[C@@H]2C)N(Cc2ccc(Cl)cc2Cl)C1=O	nt	nt	nt	2.4	-1.2	-8.6	nt
CCN(CC)C(=O)CC[C@@H]1CC[C@]2(CCCN(Cc3cccnc3)C2)O1	nt	nt	nt	-2.2	0.0	6.6	nt
